Laboratory results as given in ChEMBL document CHEMBL1777695, “Design and synthesis of pironetin analogues with simplified structure and study of their interactions with microtubules” (Eur J Med Chem, 2011).
The source made the active and inactive calls. The rule behind the calls is not given here.

Assays:
A2780 [1] = test: Cytotoxicity against compound-sensitive human A2780 cells after 24 hrs by MTT assay; format: functional, cell-based; settings: A2780, 24 h
Summary of the method: (§1)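 MTT proliferation assay in ovarian carcinoma A2780 and P-glycoprotein-overexpressing A2780AD cells, grown in RPMI 1640 with 10% FCS, glutamine, antibiotics and 0.25 units/mL bovine insulin. IC50 (50% inhibition of proliferation) is the mean ± standard error of two independent experiments in duplicate. Relative resistance is IC50 in A2780AD divided by IC50 in A2780.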

[2] = Cytotoxicity against compound-resistant human A2780AD cells after 24 hrs by MTT assay; format: functional, cell-based; settings: A2780 ADR; summary of the method: as §1
A549 [3] = test: Cell cycle arrest in human A549 cells assessed as minimum concentration required to induce accumulation at G2/M phase after 20 hrs by propidium iodide staining-based flow cytometry; format: functional
Summary of the method: (§2)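 A549 cells (RPMI 1640, 10% FCS, glutamine, antibiotics) exposed 20 h to ligand or vehicle. Cells fixed, RNase-treated and stained with propidium iodide. DNA content read by flow cytometry. The lowest concentration giving maximal G2/M arrest is reported.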

[4] = Displacement of pironetin from tubulin in cell-free system assessed as bound pironetin concentration at 200 uM after 15 mins by HPLC method
Summary of the method: (§3)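 Tubulin (25 µM in GAB: 3.4 M glycerol, 10 mM sodium phosphate, 1 mM EGTA, 1 mM GTP, pH 6.5) preincubated 15 min at 37 °C with 200 µM analogue or DMSO. 30 µM pironetin then added for a further 15 min. Docetaxel (10 µM) added as internal standard. Unreacted pironetin extracted three times with CH2Cl2 and quantified by reverse-phase HPLC, UV at 230 nm. Mean of three measurements ± SE.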

A549 [5] = test: Induction of apoptosis in human A549 cells after 20 hrs; format: functional, cell-based
[6] = Displacement of pironetin from tubulin in cell-free system assessed as unbound pironetin concentration at 200 uM after 15 mins by HPLC method; summary of the method: as §3
A2780 [7] = test: Resistance index, ratio of IC50 for human compound-resistant A2780AD cells to IC50 for human compound-sensitive A2780 cells
[8] = Inhibition of tubulin assembly assessed as concentration of tubulin required to produce assembly at 100 uM after 30 mins
Summary of the method: (§4)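 Purified tubulin (20 µM) incubated 30 min at 37 °C in GAB (3.4 M glycerol, 10 mM sodium phosphate, 1 mM EGTA, 1 mM GTP, pH 6.5) with 25 µM pironetin or docetaxel, 100 µM analogue, or DMSO vehicle. Critical concentration for assembly determined. Mean of five measurements ± SE.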

A549 [9] = test: Induction of abberant mitosis in human A549 cells assessed as metaphase mitotic cells with type III mitotic spindles at 200 uM after 4 hrs relative to control; format: functional, cell-based
Summary of the method: (§5)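 A549 cells grown overnight on coverslips, then treated 4 h with ligand (50 nM or 200 µM) or DMSO vehicle. Cells permeabilized with Triton X-100 and fixed in 3.7% formaldehyde. Microtubules stained with DM1A anti-α-tubulin antibody and DNA with Hoechst 33342. Spindle and microtubule morphology examined by epifluorescence microscopy.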

A549 [10] = test: Induction of abberant mitosis in human A549 cells assessed as metaphase mitotic cells with DNA forming a ring surrounding mono-aster of microtubule at 200 uM after 4 hrs relative to control; format: functional, cell-based; summary of the method: as §5
A549 [11] = test: Induction of microtubule cytoskeleton depolymerization in human A549 cells at 200 uM after 4 hrs by immunofluorescence assay; format: cell-based
A549 [12] = test: Cell cycle arrest in human A549 cells assessed accumulation at G2/M phase at 50 nM after 20 hrs by propidium iodide staining-based flow cytometry; format: functional; summary of the method: as §2
A549 [13] = test: Induction of microtubule cytoskeleton depolymerization in human A549 cells at 50 nM after 4 hrs by immunofluorescence assay; format: cell-based; summary of the method: as §5
A549 [14] = test: Induction of abberant mitosis in human A549 cells assessed as metaphase mitotic cells with type III mitotic spindles at 50 nM after 4 hrs relative to control; format: functional, cell-based; summary of the method: as §5
A549 [15] = test: Induction of abberant mitosis in human A549 cells assessed as metaphase mitotic cells with DNA forming a ring surrounding mono-aster of microtubule at 50 nM after 4 hrs relative to control; format: functional, cell-based; summary of the method: as §5
[16] = Inhibition of tubulin assembly assessed as concentration of tubulin required to produce assembly at 25 uM after 30 mins; summary of the method: as §4
[17] = Binding affinity to tubulin after 15 min; summary of the method: as §3

| Activity [4] [µM] | Activity [6] [µM] | Activity [8] [µM] | Activity [16] [µM] | Activity [17] [µM] | Structure (SMILES) | IC50 (A2780 [1]) [µM] | IC50 [2] [µM] | Activity (A549 [3]) [µM] | Activity (A549 [5]) | Ratio IC50 (A2780 [7]) | Activity (A549 [9]) | Activity (A549 [10]) | Activity (A549 [11]) | Activity (A549 [12]) | Activity (A549 [13]) | Activity (A549 [14]) | Activity (A549 [15]) |
| --- | --- | --- | --- | --- | --- | --- | --- | --- | --- | --- | --- | --- | --- | --- | --- | --- | --- |
| 4 | 10 | – | – | – | CCCCC[C@@H](C[C@H](O)C[C@@H]1CC=CC(=O)O1)OC | 35.4 | 26.3 | 100 | inactive | 0.74 | – | – | – | – | – | – | – |
| 4 | 10 | 3.39 | – | – | CCCCC[C@H](C[C@H](O)C[C@H]1CC=CC(=O)O1)OC | 44 | 57.5 | 100 | inactive | 1.3 | – | – | – | – | – | – | – |
| 4 | 10 | – | – | – | CCCCC[C@H](C[C@H](O)C[C@@H]1CC=CC(=O)O1)OC | 22.9 | 30 | 100 | inactive | 1.3 | – | – | – | – | – | – | – |
| – | – | – | – | – | CCCCC[C@@H](C[C@H](O)C[C@H]1CC=CC(=O)O1)OC | 53.7 | 48 | 200 | inactive | 0.89 | – | – | – | – | – | – | – |
| 10 | 15 | 3.85 | – | – | CCCCC[C@H](CCC[C@H]1CC=CC(=O)O1)OC | 17.1 | 12.2 | 50 | – | 0.7 | Active | Active | Active | – | – | – | – |
| – | – | – | – | – | CCCCC[C@H](C[C@@H](O)C[C@@H]1CC=CC(=O)O1)OC | 54.5 | 91.5 | 200 | inactive | 1.67 | – | – | – | – | – | – | – |
| – | – | 3.73 | – | – | CCCCC[C@@H](CCC[C@H]1CC=CC(=O)O1)OC | 20.6 | 9 | 50 | inactive | 0.45 | Active | Active | Active | – | – | – | – |
| 10 | 15 | 3.75 | – | – | CCCCC[C@@H](CCC[C@@H]1CC=CC(=O)O1)OC | 14.9 | 11.5 | 50 | inactive | 0.77 | – | – | – | – | – | – | – |
| – | – | – | > 15 | 23.4 | C/C=C/C[C@H](C)[C@@H](OC)[C@@H](C)[C@H](O)C[C@H]1OC(=O)C=C[C@H]1CC [PIRONETIN] | 0.0029 | 0.003 | – | inactive | 1 | – | – | – | Active | Active | Active | Active |
| – | – | 3.44 | – | – | CCCCC[C@H](C[C@@H](O)C[C@H]1CC=CC(=O)O1)OC | 28.9 | 18.1 | 100 | inactive | 0.62 | – | – | – | – | – | – | – |
| – | – | – | – | – | CCCCC[C@@H](C[C@@H](O)C[C@@H]1CC=CC(=O)O1)OC | 49.4 | 46.3 | 200 | inactive | 0.93 | Active | Active | Active | – | – | – | – |
| 10 | 15 | 3.79 | – | – | CCCCC[C@H](CCC[C@@H]1CC=CC(=O)O1)OC | 14.4 | 20.5 | 50 | – | 1.42 | Active | Active | Active | – | – | – | – |
| – | – | – | 0.4 | – | CC(=O)O[C@@]12CO[C@@H]1C[C@H](O)[C@@]1(C)C(=O)[C@H](O)C3=C(C)[C@@H](OC(=O)[C@H](O)[C@@H](NC(=O)OC(C)(C)C)c4ccccc4)C[C@@](O)([C@@H](OC(=O)c4ccccc4)[C@H]21)C3(C)C | – | – | – | – | – | – | – | – | – | – | – | – |
| – | – | – | – | – | CCCCC[C@@H](C[C@@H](O)C[C@H]1CC=CC(=O)O1)OC | 33.7 | 25.2 | 200 | inactive | 0.74 | – | – | – | – | – | – | – |
| – | – | – | – | – | CC(=O)O[C@H]1C(=O)[C@@]2(C)[C@H]([C@H](OC(=O)c3ccccc3)[C@]3(O)C[C@H](OC(=O)[C@H](O)[C@@H](NC(=O)c4ccccc4)c4ccccc4)C(C)=C1C3(C)C)[C@]1(OC(C)=O)CO[C@@H]1C[C@@H]2O [PACLITAXEL] | 0.00082 | 0.949 | – | – | 1157 | – | – | – | – | – | – | – |
